This note sets out measurements from the M2OR odorant receptor database.

What all share (settings): stereoisomer not certain
For one assay, the target named is T1, OR56B4 (Homo sapiens) (UniProt Q8NH76).
T1 sequence (whole entry): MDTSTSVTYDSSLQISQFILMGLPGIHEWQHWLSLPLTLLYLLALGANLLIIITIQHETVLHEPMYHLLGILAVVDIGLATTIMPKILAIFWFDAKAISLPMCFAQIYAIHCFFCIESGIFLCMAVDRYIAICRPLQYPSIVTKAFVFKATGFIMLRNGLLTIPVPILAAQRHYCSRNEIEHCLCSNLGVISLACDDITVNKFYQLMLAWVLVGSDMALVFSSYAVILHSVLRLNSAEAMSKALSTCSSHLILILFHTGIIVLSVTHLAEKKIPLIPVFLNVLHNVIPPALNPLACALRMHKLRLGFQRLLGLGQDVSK
A digest of the protocol: (§1)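 Whether a receptor–molecule pair is responsive (active) rests on the original authors' judgment that its measured signal was statistically different from baseline. Pairs without that judgment are non-responsive (inactive). Sources used varied assay methods, commonly transient luciferase assays in mammalian cell lines.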

The next assay deals with T2, OR5A1 (Homo sapiens) (UniProt Q8NGJ0).
T2 sequence (whole entry): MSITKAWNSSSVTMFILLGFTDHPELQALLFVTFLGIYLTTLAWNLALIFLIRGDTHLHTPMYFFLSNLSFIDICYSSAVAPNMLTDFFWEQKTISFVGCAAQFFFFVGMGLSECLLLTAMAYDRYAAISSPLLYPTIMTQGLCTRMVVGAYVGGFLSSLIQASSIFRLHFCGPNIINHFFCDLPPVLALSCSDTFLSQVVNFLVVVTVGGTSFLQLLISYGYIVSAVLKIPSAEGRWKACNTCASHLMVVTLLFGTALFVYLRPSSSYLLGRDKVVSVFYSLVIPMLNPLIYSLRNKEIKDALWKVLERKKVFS
Summed up: as §1

In the next assay the test system is T3, OR5A1 D183N.
T3 sequence (whole entry): T2 sequence (whole entry) with D183N
A digest of the protocol:
as §1

For a further assay, the target named is T4, OR5A2 (Homo sapiens) (UniProt Q8NGI9).
T4 sequence (whole entry): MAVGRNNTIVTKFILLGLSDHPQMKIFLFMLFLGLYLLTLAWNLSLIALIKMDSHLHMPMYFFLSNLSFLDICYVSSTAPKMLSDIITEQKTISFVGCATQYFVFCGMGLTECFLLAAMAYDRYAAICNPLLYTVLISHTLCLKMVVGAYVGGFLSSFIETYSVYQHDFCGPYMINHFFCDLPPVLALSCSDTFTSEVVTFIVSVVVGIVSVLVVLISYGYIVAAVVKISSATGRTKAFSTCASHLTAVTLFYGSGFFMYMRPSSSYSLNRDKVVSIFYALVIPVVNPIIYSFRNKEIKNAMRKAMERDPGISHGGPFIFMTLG
Summed up: as §1

A further assay deals with T5, OR5AC2 (Homo sapiens) (UniProt Q9NZP5).
T5 sequence (whole entry): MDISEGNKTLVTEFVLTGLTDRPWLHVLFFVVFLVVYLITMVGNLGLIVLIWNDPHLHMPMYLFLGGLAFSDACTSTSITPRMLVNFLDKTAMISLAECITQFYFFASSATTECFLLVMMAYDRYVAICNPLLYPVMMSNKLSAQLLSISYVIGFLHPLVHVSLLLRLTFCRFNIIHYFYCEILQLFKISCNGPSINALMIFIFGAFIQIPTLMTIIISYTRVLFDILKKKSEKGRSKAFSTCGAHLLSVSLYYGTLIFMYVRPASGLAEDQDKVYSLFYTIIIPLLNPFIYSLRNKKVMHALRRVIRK
Summed up: as §1

A further assay has as its target T6, OR5AK2 (Homo sapiens) (UniProt Q8NH90).
T6 sequence (whole entry): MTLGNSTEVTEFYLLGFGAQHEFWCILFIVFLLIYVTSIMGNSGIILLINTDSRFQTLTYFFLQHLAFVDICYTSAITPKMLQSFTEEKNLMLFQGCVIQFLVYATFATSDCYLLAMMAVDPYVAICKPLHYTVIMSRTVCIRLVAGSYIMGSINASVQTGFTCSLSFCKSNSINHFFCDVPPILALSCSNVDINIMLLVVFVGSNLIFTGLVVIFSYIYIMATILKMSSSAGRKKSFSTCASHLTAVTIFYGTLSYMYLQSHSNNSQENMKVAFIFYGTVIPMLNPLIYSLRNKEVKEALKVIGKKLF
Summed up: as §1

For the next assay, the target named is T7, OR5AN1 (Homo sapiens) (UniProt Q8NGI8).
T7 sequence (whole entry): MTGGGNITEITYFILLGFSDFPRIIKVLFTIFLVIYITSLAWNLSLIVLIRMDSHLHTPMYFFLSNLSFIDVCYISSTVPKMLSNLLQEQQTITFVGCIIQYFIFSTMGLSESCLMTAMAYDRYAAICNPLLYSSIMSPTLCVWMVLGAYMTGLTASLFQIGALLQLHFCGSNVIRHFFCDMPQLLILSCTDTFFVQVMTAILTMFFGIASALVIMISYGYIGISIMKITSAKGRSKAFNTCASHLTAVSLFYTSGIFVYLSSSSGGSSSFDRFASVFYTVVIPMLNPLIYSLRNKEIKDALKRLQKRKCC
Summed up: as §1

The target of another assay is T8, OR5AP2 (Homo sapiens) (UniProt Q8NGF4).
T8 sequence (whole entry): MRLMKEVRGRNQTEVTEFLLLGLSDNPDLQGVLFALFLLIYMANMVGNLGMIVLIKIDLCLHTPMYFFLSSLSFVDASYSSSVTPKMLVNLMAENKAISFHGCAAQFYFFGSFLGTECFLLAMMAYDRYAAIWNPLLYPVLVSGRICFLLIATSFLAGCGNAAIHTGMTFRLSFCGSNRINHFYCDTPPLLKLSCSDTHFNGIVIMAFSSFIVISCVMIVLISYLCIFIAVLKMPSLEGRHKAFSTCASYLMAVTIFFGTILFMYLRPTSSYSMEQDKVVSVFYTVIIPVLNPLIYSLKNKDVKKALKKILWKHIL
Summed up: as §1

The target in the next assay is OR5AC1 (Homo sapiens) (UniProt P0C628). Summed up:
as §1

The next assay deals with OR5AL1 (Homo sapiens) (UniProt P0C617). Summed up:
as §1

Each structure is given as a SMILES string. Numbering of substitutions follows the chain as printed.
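Also: active if original authors judged signal statistically different from baseline.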

Chain of OR5AC1 (Homo sapiens) (P0C628 whole entry): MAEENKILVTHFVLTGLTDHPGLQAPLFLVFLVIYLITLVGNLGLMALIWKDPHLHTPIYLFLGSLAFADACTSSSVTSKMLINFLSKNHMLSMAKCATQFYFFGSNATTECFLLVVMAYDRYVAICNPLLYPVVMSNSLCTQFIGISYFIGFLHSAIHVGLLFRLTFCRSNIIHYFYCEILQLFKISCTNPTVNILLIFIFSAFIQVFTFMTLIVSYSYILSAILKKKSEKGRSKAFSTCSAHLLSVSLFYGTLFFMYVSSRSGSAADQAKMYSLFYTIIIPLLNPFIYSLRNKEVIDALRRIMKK
Chain of OR5AL1 (Homo sapiens) (P0C617 whole entry): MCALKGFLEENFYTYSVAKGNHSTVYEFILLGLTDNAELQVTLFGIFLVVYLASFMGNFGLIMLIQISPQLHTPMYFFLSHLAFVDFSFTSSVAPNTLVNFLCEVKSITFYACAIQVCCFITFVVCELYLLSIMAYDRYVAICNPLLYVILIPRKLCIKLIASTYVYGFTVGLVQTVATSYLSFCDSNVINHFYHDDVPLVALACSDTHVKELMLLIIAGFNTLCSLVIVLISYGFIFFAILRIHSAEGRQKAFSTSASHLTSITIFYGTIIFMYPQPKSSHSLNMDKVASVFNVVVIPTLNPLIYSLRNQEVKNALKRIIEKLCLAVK

On to `CCC1OC(C)=C(O)C1=O` (configuration not stated), for which the “odorant receptor agonist call” value with OR56B4 (Homo sapiens), with OR5A1 (Homo sapiens), in the assay on OR5A1 D183N, with OR5A2 (Homo sapiens), in the assay with OR5AC2 (Homo sapiens) and in the assay with OR5AK2 (Homo sapiens) was “inactive” each time. For the same compound, the “odorant receptor agonist call” value in the assay with OR5AN1 (Homo sapiens) and in the assay with OR5AP2 (Homo sapiens) was “inactive” throughout.
Take `CC(CO)CS` (configuration not stated): the “odorant receptor agonist call” value with OR56B4 (Homo sapiens), in the assay with OR5A1 (Homo sapiens), in the assay with OR5A2 (Homo sapiens), in the assay with OR5AC2 (Homo sapiens), in the assay with OR5AK2 (Homo sapiens) and with OR5AN1 (Homo sapiens) was “inactive” throughout. Moreover, the “odorant receptor agonist call” value in the assay with OR5AP2 (Homo sapiens) was “inactive”.
Take `Cc1ccc(C(C)C)cc1O`: in the assay with OR5AC2 (Homo sapiens), the “odorant receptor agonist call” value was “inactive”.
For `CCCCC(S)C(C)CO` (configuration not stated), the “odorant receptor agonist call” value in the assay with OR56B4 (Homo sapiens) is “active”. The “odorant receptor agonist call” value with OR5A1 (Homo sapiens), in the assay with OR5A2 (Homo sapiens), with OR5AC2 (Homo sapiens), with OR5AK2 (Homo sapiens), with OR5AN1 (Homo sapiens) and in the assay with OR5AP2 (Homo sapiens) was “inactive” throughout.
Consider `COc1ccc(C)cc1`, for which the “odorant receptor agonist call” value with OR5AC2 (Homo sapiens) was “inactive”.
With `CC(CC=O)c1ccc(C(C)(C)C)cc1` (configuration not stated), the “odorant receptor agonist call” value with OR5AC2 (Homo sapiens) is “inactive”.
As to `CCCCCC1CCCC(=O)O1` (configuration not stated), in the assay with OR56B4 (Homo sapiens), the “odorant receptor agonist call” value was “active”.
As to `CCCCCCC=CCCC=O`, the “odorant receptor agonist call” value in the assay with OR56B4 (Homo sapiens), with OR5A1 (Homo sapiens), in the assay with OR5A1 D183N, in the assay with OR5A2 (Homo sapiens), with OR5AC2 (Homo sapiens) and in the assay with OR5AK2 (Homo sapiens) was “inactive” in each case. Moreover, the “odorant receptor agonist call” value with OR5AN1 (Homo sapiens) and in the assay with OR5AP2 (Homo sapiens) was “inactive” throughout.
On to `CC(C)(C)C1CCCCC1OCCCCO` (configuration not stated), for which the “odorant receptor agonist call” value with OR5AC2 (Homo sapiens) was “inactive”.
In the case of `CC1=C(O)C(=O)OC1C` (configuration not stated), the “odorant receptor agonist call” value in the assay with OR56B4 (Homo sapiens), with OR5A1 (Homo sapiens), in the assay with OR5A1 D183N, with OR5A2 (Homo sapiens), in the assay with OR5AC2 (Homo sapiens) and with OR5AK2 (Homo sapiens) was “inactive” in each case. Moreover, the “odorant receptor agonist call” value with OR5AN1 (Homo sapiens) and with OR5AP2 (Homo sapiens) was “inactive” in each case.
As to `CC(=O)c1c(C)c([N+](=O)[O-])c(C(C)(C)C)c([N+](=O)[O-])c1C`, the “odorant receptor agonist call” value in the assay with OR56B4 (Homo sapiens), in the assay with OR5A1 (Homo sapiens), with OR5A2 (Homo sapiens), with OR5AC1 (Homo sapiens), with OR5AC2 (Homo sapiens) and in the assay with OR5AK2 (Homo sapiens) was “inactive” each time. For the same compound, the “odorant receptor agonist call” value with OR5AL1 (Homo sapiens) and with OR5AP2 (Homo sapiens) was “inactive” in each case. For the same compound, in the assay with OR5AN1 (Homo sapiens), the “odorant receptor agonist call” value is “active”.
